Activity calls are given as the source filed them. No cut-off for these calls is given here.
How the values were obtained:
[1] = test system: Echinochloa crus-galli; assay: Herbicidal activity against Echinochloa crus-galli (barnyard grass) at 1.5 kg/ha preemergence treatment measured after 10 days by glasshouse test; assay type: functional; settings: pre-emergence, 240 h
Procedure, shortened: (§1)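 Glasshouse pre/postemergence test, each treatment in triplicate. Above-ground fresh weight measured 10 days after treatment. Result expressed as percent inhibition versus control, from 0 (no control) to 100 (complete control); glyphosate used as positive control.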

[2] = test system: Botrytis cinerea; assay: Fungicidal activity against Botryotinia fuckeliana assessed as inhibition of mycelia growth at 2 ppm; assay type: functional, organism-based
Procedure, shortened: (§2)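 Mycelial growth test in 96-well plates: compound incorporated into artificial growth medium at 2 ppm, two replicates per rate. Each well scored 99 for complete, 55 for partial or 0 for no inhibition. Values are the mean across replicates; azoxystrobin and prochloraz used as positive controls.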

[3] = test system: Pyrenophora teres; assay: Fungicidal activity against Pyrenophora teres assessed as inhibition of disease development in compound treated leaf pieces at 20 ppm relative to untreated control (barley-preventative); assay type: functional
Procedure, shortened: (§3)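 Preventative leaf-piece test on host tissue (tomato, vine, wheat or barley). Formulated compound applied at 200, 60 and 20 ppm before spore inoculation. Disease scored 3–9 days after inoculation, depending on the pathogen, as percent inhibition of disease development versus untreated controls. Values are the mean across replicates.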

[4] = test system: Fusarium graminearum; assay: Fungicidal activity against Fusarium graminearum assessed as inhibition of mycelia growth at 2 ppm; assay type: functional, organism-based; procedure, shortened: as §2
[5] = test system: Puccinia triticina; assay: Fungicidal activity against Puccinia triticina assessed as inhibition of disease development in compound treated leaf pieces at 60 ppm relative to untreated control (wheat-curative); assay type: functional
Procedure, shortened: (§4)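 Curative wheat leaf-piece test against Puccinia triticina. Leaf pieces inoculated with spores first, then treated with formulated compound at 200, 60 or 20 ppm. Disease scored 3–9 days after inoculation as percent inhibition versus untreated controls. Values are the mean across replicates.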

[6] = test system: Pyrenophora teres; assay: Fungicidal activity against Pyrenophora teres assessed as inhibition of disease development in compound treated leaf pieces at 60 ppm relative to untreated control (barley-preventative); assay type: functional; procedure, shortened: as §3
[7] = test system: Heliothis virescens; assay: Insecticidal activity against Lepidoptera Heliothis virescens (tobacco budworm) assessed as mortality at 1000 ppm by leaf-disk assay; assay type: functional, organism-based
Procedure, shortened: (§5)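 Leaf-disk assay at 1000 ppm, three replicates. Plates kept 5–9 days in controlled-environment cabinets. Mortality judged against untreated wells: 99 for significant mortality, 0 otherwise. Values are the mean of three; thiamethoxam and indoxacarb used as positive controls.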

[8] = test system: Phytophthora infestans; assay: Fungicidal activity against Phytophthora infestans assessed as inhibition of disease development in compound treated leaf pieces at 60 ppm relative to untreated control (tomato-preventative); assay type: functional; procedure, shortened: as §3
[9] = test system: Amaranthus retroflexus; assay: Herbicidal activity against Amaranthus retroflexus assessed as growth inhibition at 1 kg/ha postemergence treatment by glasshouse test; assay type: functional; settings: post-emergence, read-out: GI
Procedure, shortened: (§6)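 Glasshouse screen with pre- or postemergence application at 1.0 kg/ha. Result given as percent inhibition of plant growth; norflurazon and glyphosate used as controls.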

[10] = test system: Zymoseptoria tritici; assay: Fungicidal activity against Zymoseptoria tritici assessed as inhibition of mycelia growth at 100 ppm; assay type: functional, organism-based
[11] = test system: Amaranthus retroflexus; assay: Herbicidal activity against Amaranthus retroflexus assessed as growth inhibition at 1 kg/ha preemergence treatment by glasshouse test; assay type: functional; settings: pre-emergence, read-out: GI; procedure, shortened: as §6
[12] = test system: Digitaria sanguinalis; assay: Herbicidal activity against Digitaria sanguinalis (hairy crabgrass) assessed as growth inhibition at 1 kg/ha preemergence treatment by glasshouse test; assay type: functional; settings: pre-emergence, read-out: GI; procedure, shortened: as §6
[13] = test system: Phytophthora infestans; assay: Fungicidal activity against Phytophthora infestans assessed as inhibition of mycelia growth at 200 ppm; assay type: functional, organism-based
[14] = test system: Echinochloa crus-galli; assay: Herbicidal activity against Echinochloa crus-galli (barnyard grass) at 1.5 kg/ha postemergence treatment measured after 10 days by glasshouse test; assay type: functional; settings: post-emergence, 240 h; procedure, shortened: as §1
[15] = test system: Alternaria solani; assay: Fungicidal activity against Alternaria solani assessed as inhibition of mycelia growth at 2 ppm; assay type: functional, organism-based; procedure, shortened: as §2
[16] = test system: Stellaria media; assay: Herbicidal activity against Stellaria media assessed as growth inhibition at 1 kg/ha postemergence treatment by glasshouse test; assay type: functional; settings: post-emergence, read-out: GI; procedure, shortened: as §6
[17] = test system: Alternaria solani; assay: Fungicidal activity against Alternaria solani assessed as inhibition of disease development in compound treated leaf pieces at 60 ppm relative to untreated control (tomato-preventative); assay type: functional; procedure, shortened: as §3
[18] = test system: Lolium perenne; assay: Herbicidal activity against Lolium perenne (perennial ryegrass) assessed as growth inhibition at 1 kg/ha postemergence treatment by glasshouse test; assay type: functional; settings: post-emergence, read-out: GI; procedure, shortened: as §6
[19] = test system: Plasmopara viticola; assay: Fungicidal activity against Plasmopara viticola assessed as inhibition of disease development in compound treated leaf pieces at 200 ppm relative to untreated control (grapevine-preventative); assay type: functional; procedure, shortened: as §3
[20] = test system: Stellaria media; assay: Herbicidal activity against Stellaria media assessed as growth inhibition at 1 kg/ha preemergence treatment by glasshouse test; assay type: functional; settings: pre-emergence, read-out: GI; procedure, shortened: as §6
[21] = test system: Puccinia triticina; assay: Fungicidal activity against Puccinia triticina assessed as inhibition of disease development in compound treated leaf pieces at 200 ppm relative to untreated control (wheat-preventative); assay type: functional; procedure, shortened: as §3
[22] = test system: Parastagonospora nodorum; assay: Fungicidal activity against Phaeosphaeria nodorum assessed as inhibition of disease development in compound treated leaf pieces at 60 ppm relative to untreated control (wheat preventative); assay type: functional; procedure, shortened: as §3
[23] = test system: Puccinia triticina; assay: Fungicidal activity against Puccinia triticina assessed as inhibition of disease development in compound treated leaf pieces at 20 ppm relative to untreated control (wheat-preventative); assay type: functional; procedure, shortened: as §3
[24] = test system: Plasmopara viticola; assay: Fungicidal activity against Plasmopara viticola assessed as inhibition of disease development in compound treated leaf pieces at 60 ppm relative to untreated control (grapevine-preventative); assay type: functional; procedure, shortened: as §3
[25] = test system: Parastagonospora nodorum; assay: Fungicidal activity against Phaeosphaeria nodorum assessed as inhibition of disease development in compound treated leaf pieces at 200 ppm relative to untreated control (wheat preventative); assay type: functional
Procedure, shortened: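 Wheat leaf pieces treated with formulated compound (200, 60 and 20 ppm) before inoculation with pathogen spores. Disease development assessed 3–9 days after inoculation, depending on the assay. Scored as percent inhibition relative to untreated controls; value is the mean across replicates.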

[26] = test system: Blumeria graminis f. sp. tritici; assay: Fungicidal activity against Blumeria graminis f. sp. tritici assessed as inhibition of disease development in compound treated leaf pieces at 60 ppm relative to untreated control (wheat-preventative); assay type: functional
[27] = test system: Aphididae; assay: Insecticidal activity against Aphididae (aphids) assessed as mortality at 1000 ppm by leaf-disk assay; assay type: functional, organism-based; procedure, shortened: as §5
[28] = test system: Puccinia triticina; assay: Fungicidal activity against Puccinia triticina assessed as inhibition of disease development in compound treated leaf pieces at 200 ppm relative to untreated control (wheat-curative); assay type: functional; procedure, shortened: as §4
[29] = test system: Brassica napus; assay: Herbicidal activity against Brassica napus (oilseed rape) at 1.5 kg/ha postemergence treatment measured after 10 days by glasshouse test; assay type: functional; settings: post-emergence, 240 h; procedure, shortened: as §1
[30] = test system: Arabidopsis thaliana; assay: Herbicidal activity against Arabidopsis thaliana assessed as growth inhibition at 10 ppm by 96-well plate test; assay type: functional; settings: read-out: GI
Procedure, shortened: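 96-well plate herbicide screen: Arabidopsis thaliana at 10 ppm and Poa annua at 32 ppm, two replicates. Plates incubated seven days in a controlled-environment cabinet. Each replicate scored 0 (no visible effect) or 99 (herbicidal effect); values are the mean of the two. Atrazine used as reference.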

[31] = test system: Blumeria graminis f. sp. tritici; assay: Fungicidal activity against Blumeria graminis f. sp. tritici assessed as inhibition of disease development in compound treated leaf pieces at 200 ppm relative to untreated control (wheat-preventative); assay type: functional
[32] = test system: Phytophthora infestans; assay: Fungicidal activity against Phytophthora infestans assessed as inhibition of disease development in compound treated leaf pieces at 200 ppm relative to untreated control (tomato-preventative); assay type: functional; procedure, shortened: as §3
[33] = test system: Lolium perenne; assay: Herbicidal activity against Lolium perenne (perennial ryegrass) assessed as growth inhibition at 1 kg/ha preemergence treatment by glasshouse test; assay type: functional; settings: pre-emergence, read-out: GI; procedure, shortened: as §6

**Q.** How did the inhibition at 1500 g/ha [1] turn out when CC(C)Nc1nc(Cl)nc(NCc2ccc(F)cc2)n1 was run?
**A.** 2.1%

**Q.** And the inhibition [2]?
**A.** Active

**Q.** What about the inhibition at 20 ppm [3] of the same molecule?
**A.** 0%

**Q.** What about the inhibition [4] of the same molecule?
**A.** inactive

**Q.** What about the inhibition at 60 ppm [5] of the same molecule?
**A.** 100%

**Q.** What about the inhibition at 60 ppm [6] of the same molecule?
**A.** 0%

**Q.** And the mortality [7]?
**A.** inactive

**Q.** And the inhibition at 60 ppm [8]?
**A.** 0%

**Q.** What about the inhibition of growth at 1000 g/ha [9] of the same molecule?
**A.** 100%

**Q.** And the inhibition [10]?
**A.** Active

**Q.** And the inhibition of growth at 1000 g/ha [11]?
**A.** 100%

**Q.** And the inhibition of growth at 1000 g/ha [12]?
**A.** 70%

**Q.** And the inhibition [13]?
**A.** inactive

**Q.** What about the inhibition at 1500 g/ha [14] of the same molecule?
**A.** 75.7%

**Q.** What about the inhibition [15] of the same molecule?
**A.** inactive

**Q.** What about the inhibition of growth at 1000 g/ha [16] of the same molecule?
**A.** 90%

**Q.** And the inhibition at 60 ppm [17]?
**A.** 0%

**Q.** And the inhibition of growth at 1000 g/ha [18]?
**A.** 50%

**Q.** And the inhibition at 200 ppm [19]?
**A.** 50%

**Q.** What about the inhibition of growth at 1000 g/ha [20] of the same molecule?
**A.** 90%

**Q.** And the inhibition at 200 ppm [21]?
**A.** 100%

**Q.** And the inhibition at 60 ppm [22]?
**A.** 20%

**Q.** What about the inhibition at 20 ppm [23] of the same molecule?
**A.** 0%

**Q.** And the inhibition at 60 ppm [24]?
**A.** 20%

**Q.** And the inhibition at 200 ppm [25]?
**A.** 70%

**Q.** What about the inhibition at 60 ppm [26] of the same molecule?
**A.** 20%

**Q.** What about the mortality [27] of the same molecule?
**A.** inactive

**Q.** What about the inhibition at 200 ppm [28] of the same molecule?
**A.** 100%

**Q.** And the inhibition at 1500 g/ha [29]?
**A.** 100%

**Q.** What about the inhibition of growth at 10 ppm [30] of the same molecule?
**A.** 99%

**Q.** And the inhibition at 200 ppm [31]?
**A.** 70%

**Q.** And the inhibition at 200 ppm [32]?
**A.** 0%

**Q.** What about the inhibition of growth at 1000 g/ha [33] of the same molecule?
**A.** 30%

Source: ChEMBL document CHEMBL3046679, “Design, synthesis, and biological activities of arylmethylamine substituted chlorotriazine and methylthiotriazine compounds” (J Agric Food Chem, 2011)
